From ChEMBL document CHEMBL5038587, “Synthesis of Methoxy-, Methylenedioxy-, Hydroxy-, and Halo-Substituted Benzophenanthridinone Derivatives as DNA Topoisomerase IB (TOP1) and Tyrosyl-DNA Phosphodiesterase 1 (TDP1) Inhibitors and Their Biological Activity for Drug-Resistant Cancer” (J Med Chem, 2021) come the findings set out here.

The source made the active and inactive calls. The rule behind the calls is not given here.

The target of test [1] is T1, DNA topoisomerase 1 (Homo sapiens) (UniProt P11387).
T1 sequence (whole entry): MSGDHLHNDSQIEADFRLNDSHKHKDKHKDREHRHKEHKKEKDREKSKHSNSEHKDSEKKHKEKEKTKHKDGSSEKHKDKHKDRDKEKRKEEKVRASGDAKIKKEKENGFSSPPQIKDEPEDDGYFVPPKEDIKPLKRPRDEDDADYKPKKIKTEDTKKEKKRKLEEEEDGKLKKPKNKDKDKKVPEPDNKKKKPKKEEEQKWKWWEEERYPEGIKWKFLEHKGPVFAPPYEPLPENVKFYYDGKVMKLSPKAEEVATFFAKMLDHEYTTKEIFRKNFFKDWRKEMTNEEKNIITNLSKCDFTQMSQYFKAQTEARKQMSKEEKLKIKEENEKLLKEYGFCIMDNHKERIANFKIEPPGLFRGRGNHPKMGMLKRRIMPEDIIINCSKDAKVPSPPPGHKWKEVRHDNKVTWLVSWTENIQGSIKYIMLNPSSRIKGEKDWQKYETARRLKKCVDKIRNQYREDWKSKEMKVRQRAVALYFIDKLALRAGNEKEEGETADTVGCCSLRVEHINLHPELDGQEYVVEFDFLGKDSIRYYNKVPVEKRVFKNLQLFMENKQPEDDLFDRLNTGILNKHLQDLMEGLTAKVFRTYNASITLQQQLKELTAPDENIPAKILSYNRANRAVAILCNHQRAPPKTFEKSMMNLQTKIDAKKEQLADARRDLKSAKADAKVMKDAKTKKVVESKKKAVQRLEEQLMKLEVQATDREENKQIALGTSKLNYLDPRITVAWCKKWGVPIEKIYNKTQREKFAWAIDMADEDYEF
Briefly: Inhibition of recombinant TOP1 (unknown origin) at 1 uM using 3'-[32P]-labeled 117 bp DNA oligonucleotides as substrate incubated for 20 mins by PAGE analysis relative to CPT. The gist of the method:
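3'-[32P]-labeled 117 bp oligonucleotide (~2 nM) with recombinant TOP1 and compound, 25 °C, 20 min. Buffer: 10 mM Tris-HCl pH 7.5, 50 mM KCl, 5 mM MgCl2, 0.1 mM EDTA, BSA. Stopped with 0.5% SDS and run on 20% denaturing PAGE with phosphorimaging.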

In test [2] the target is Tyrosyl-DNA phosphodiesterase 1 (Homo sapiens, UniProt Q9NUW8). In words: Inhibition of TDP1 (unknown origin) using 5'-FAM-AGGATCTAAAAGACTT-BHQ-3' as substrate at 100 uM measured after 30 mins by fluorescence assay relative to control.
Sequence of Tyrosyl-DNA phosphodiesterase 1 (Q9NUW8 whole entry): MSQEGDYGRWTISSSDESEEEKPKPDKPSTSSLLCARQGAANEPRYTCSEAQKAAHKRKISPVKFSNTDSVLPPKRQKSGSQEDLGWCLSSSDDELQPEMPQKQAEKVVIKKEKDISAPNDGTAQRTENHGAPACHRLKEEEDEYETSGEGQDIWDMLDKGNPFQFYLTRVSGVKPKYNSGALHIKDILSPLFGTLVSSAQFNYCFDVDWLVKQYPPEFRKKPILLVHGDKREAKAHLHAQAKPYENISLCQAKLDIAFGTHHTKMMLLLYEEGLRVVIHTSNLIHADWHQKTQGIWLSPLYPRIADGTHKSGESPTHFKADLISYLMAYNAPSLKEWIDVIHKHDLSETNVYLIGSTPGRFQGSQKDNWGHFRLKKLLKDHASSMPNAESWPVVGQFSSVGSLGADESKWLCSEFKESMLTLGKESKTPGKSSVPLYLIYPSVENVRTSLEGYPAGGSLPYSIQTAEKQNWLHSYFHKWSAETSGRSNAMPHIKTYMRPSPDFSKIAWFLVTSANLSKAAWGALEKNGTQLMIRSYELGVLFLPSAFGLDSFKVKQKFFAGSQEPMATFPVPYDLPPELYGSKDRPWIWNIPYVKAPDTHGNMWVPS
For a further test, the system named is DU-145. In words: Cytotoxicity against human DU145 cells assessed as cell growth inhibition after 72 hrs by MTT assay. Type of test: functional. The gist of the method: (§1)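 Compounds predissolved in DMSO, tested in a five-dose series from 0.01 to 100 µM for 72 h, then read by MTT. Percent viability inhibition is taken against control, and GI50 is fitted by nonlinear regression.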
(Tetrazolium assays rely on reduction of a dye to a coloured formazan, in cell work by metabolically active cells.)

For the next test, the system named is MCF7. Briefly: Cytotoxicity against human MCF-7 cells assessed as cell growth inhibition after 72 hrs by MTT assay. Format: functional. An outline of the steps:
as §1

The next test has as its system A549. Briefly: Cytotoxicity against human A549 cells assessed as cell growth inhibition after 72 hrs by MTT assay. Format: functional. The gist of the method:
(§2)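 Cells kept in RPMI 1640 or DMEM with 10% FBS at 37 °C, 5% CO2. Compounds predissolved in DMSO, tested in a five-dose series from 0.01 to 100 µM for 72 h, then read by MTT. Percent viability inhibition is taken against control, and GI50 is fitted by nonlinear regression.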

The subject of a further test is HCT-116. Briefly: Cytotoxicity against human HCT-116 cells assessed as cell growth inhibition after 72 hrs by MTT assay. Type of test: functional. The gist of the method: as §2

The term inhibition denotes the change of the read-out against control, counted positive when it falls. With `CN(C)CCn1c(=O)c2cc3c(cc2c2ccc4cc5c(cc4c21)OCO5)OCO3`, the inhibition in test [1] was 20%.

As to `COc1cc2c(=O)n(CCN(C)C)c3c4ccccc4ccc3c2cc1OC`, the inhibition in test [1] was 25%.

As a reminder, the GI50 is the concentration that inhibits growth by half. As for `CN(C)CCn1c(=O)c2cc(O)c(O)cc2c2ccc3cc4c(cc3c21)OCO4`, the inhibition was found to be 0% in test [2] and 20% in test [1]. The GI50 with DU-145 is more than 100 µM.

Turning to `COc1cccc2c1c(=O)n(CCN(C)C)c1c3cc4c(cc3ccc21)OCO4`, the inhibition was 0% in test [2] and 20% in test [1].

In the case of `COc1ccc2c(=O)n(CCN(C)C)c3c4cc5c(cc4ccc3c2c1)OCO5`, the inhibition stood at 0% in test [2] and 75% in test [1]. Also, the GI50 in the test with MCF7 turned out to be 0.2 µM.

Turning to `CN(C)CCn1c(=O)c2ccc(C(F)(F)F)cc2c2ccc3cc4c(cc3c21)OCO4`, the inhibition turned out to be 0% in test [2] and 50% in test [1]. In addition, the GI50 in the test with DU-145 amounted to 1 µM.

As for `COc1ccc2c(=O)n(CCN(C)C)c3c4ccccc4ccc3c2c1OC`, in test [2], the inhibition is 0%. For the same compound, the inhibition result in test [1] is “inactive”.

`COc1ccc2c(c1)c(=O)n(CCN(C)C)c1c3cc4c(cc3ccc21)OCO4` displayed an inhibition in test [2] of 0%. For the same compound, the inhibition entry in test [1] was “Active”.

Consider `CN(C)CCn1c(=O)c2cc(F)c(F)cc2c2ccc3ccccc3c21`, for which the inhibition in test [2] stood at 0%; in test [1] it was 50%.

With `CN(C)CCn1c(=O)c2cc(F)ccc2c2ccc3cc4c(cc3c21)OCO4`, the inhibition in test [2] amounted to 0%; in test [1], 75%. In addition, the GI50 in the test with A549 came to 7.87 µM.

With `CN(C)CCn1c(=O)c2cc(O)ccc2c2ccc3ccccc3c21`, the values for the inhibition in test [2] and in test [1] were 0% and 20%, respectively.

Take `COc1cc2ccc3c4cc(OC)c(OC)cc4c(=O)n(CCN(C)C)c3c2cc1O`: the inhibition is 0% in test [2] and less than 20% in test [1].

On to `COc1cccc2c1c(=O)n(CCN(C)C)c1c3ccccc3ccc21`, for which, in test [1], the inhibition entry was “inactive”.

Turning to `CN(C)CCn1c(=O)c2cc(Br)ccc2c2ccc3cc4c(cc3c21)OCO4`, the inhibition in test [2] stood at 0%. The inhibition result in test [1] was “inactive”.

As for `COc1ccc2ccc3c4ccccc4c(=O)n(CCN(C)C)c3c2c1`, the values for the inhibition in test [2] and in test [1] were 0% and 20%, respectively.

The compound `COc1cc2ccccc2c2c1c1ccccc1c(=O)n2CCN(C)C` had an inhibition in test [2] of 0%. In addition, in test [1], the inhibition entry was “inactive”.

Turning to `CN(C)CCn1c(=O)c2cc(F)c(F)cc2c2ccc3cc4c(cc3c21)OCO4`, the inhibition in test [2] came out at 0%; in test [1] it was 75%.

Turning to `CN(C)CCn1c(=O)c2ccccc2c2ccc3cc(Br)ccc3c21`, the figures for the inhibition in test [2] and in test [1] were 0% and 20%, respectively.

Turning to `COc1cc2c(cc1O)c(=O)n(CCN(C)C)c1c3cc4c(cc3ccc21)OCO4`, in test [1], the inhibition came to 20%.

As for `COc1cc2c(ccc3c4cc(OC)c(OC)cc4c(=O)n(CCN(C)C)c23)cc1O`, the inhibition in test [1] stood at 20%.

Take `COc1cccc2ccc3c4ccccc4c(=O)n(CCN(C)C)c3c12`: in test [2], the inhibition came out at 0%. For the same compound, the inhibition entry in test [1] was “inactive”.

Turning to `COc1cc2ccc3c4c(OC)c(OC)ccc4c(=O)n(CCN(C)C)c3c2cc1OC`, in test [2], the inhibition turned out to be 0%. Besides, the GI50 in the test with HCT-116, in the test on DU-145 and with MCF7 was more than 100 µM each time. In addition, the inhibition entry in test [1] is “inactive”.

For `CN(C)CCn1c(=O)c2ccccc2c2ccc3ccccc3c21`, the inhibition in test [2] is 0%; in test [1], 20%.

In the case of `COc1cc2ccc3c4cc(OC)c(OC)cc4c(=O)n(CCN(C)C)c3c2cc1OC`, in test [1], the inhibition is less than 20%.

For `COc1cc2c(=O)n(CCN(C)C)c3c4cc5c(cc4ccc3c2cc1O)OCO5`, the inhibition worked out at 0% in test [2] and 20% in test [1]. Besides, the GI50 in the test on MCF7 and in the test on A549 was more than 100 µM throughout.

On to `COc1cc2ccc3c4ccc(OC)c(OC)c4c(=O)n(CCN(C)C)c3c2cc1OC`, for which the inhibition in test [2] stood at 0%. Moreover, the 50% growth inhibitory concentration (GI50) with HCT-116 is more than 100 µM. In addition, the inhibition entry in test [1] is “inactive”.

`COc1ccc2c(=O)n(CCN(C)C)c3c4cc5c(cc4ccc3c2c1OC)OCO5`: in test [2], the inhibition stood at 0%. For the same compound, in test [1], the inhibition result was “inactive”.

For the compound `CN(C)CCn1c(=O)c2ccccc2c2ccc3cc4c(cc3c21)OCO4`, the inhibition in test [2] was 0%; in test [1] it was 20%.

With `COc1cc2c(=O)n(CCN(C)C)c3c4cc(O)c(O)cc4ccc3c2cc1OC`, the inhibition in test [2] is 0%; in test [1], 50%.

Regarding `COc1cc2c(cc1OC(C)C)c(=O)n(CCN(C)C)c1c3cc4c(cc3ccc21)OCO4`, the inhibition in test [2] came out at 0%. In addition, the inhibition entry in test [1] is “inactive”.

On to `CN(C)CCn1c(=O)c2c3c(ccc2c2ccc4cc5c(cc4c21)OCO5)OCO3`, for which, in test [1], the inhibition amounted to 20%.

As for `COc1cc2ccc3c4ccc5c(c4c(=O)n(CCN(C)C)c3c2cc1OC)OCO5`, the inhibition in test [2] came out at 0%; in test [1], 20%.

For `COc1ccc2c(c1OC)c(=O)n(CCN(C)C)c1c3ccccc3ccc21`, the inhibition in test [2] came out at 0%. Moreover, the inhibition entry in test [1] was “inactive”.

In the case of `COc1ccc2c(c1OC)c(=O)n(CCN(C)C)c1c3cc4c(cc3ccc21)OCO4`, the inhibition in test [2] worked out at 0%. In addition, the inhibition entry in test [1] is “inactive”.

As for `COc1cccc2c1ccc1c3ccccc3c(=O)n(CCN(C)C)c21`, the inhibition was 0% in test [2] and 20% in test [1].

Take `COc1ccc2c(c1)c(=O)n(CCN(C)C)c1c3ccccc3ccc21`: the inhibition in test [1] is 20%.

Take `COc1cc2ccc3c4ccccc4c(=O)n(CCN(C)C)c3c2cc1OC`: the inhibition in test [1] came to 20%.

The compound `COc1cccc2c(=O)n(CCN(C)C)c3c4ccccc4ccc3c12` had an inhibition in test [2] of 0%. In addition, the inhibition entry in test [1] was “inactive”.

With `COc1ccc2c(c1O)c(=O)n(CCN(C)C)c1c3cc4c(cc3ccc21)OCO4`, in test [1], the inhibition worked out at 20%.

In the case of `CN(C)CCn1c(=O)c2cc3c(cc2c2ccc4ccccc4c21)OCO3`, the inhibition in test [1] was determined as 25%.

As to `COc1ccc2c(=O)n(CCN(C)C)c3c4ccccc4ccc3c2c1`, the inhibition in test [1] worked out at 20%.

As for `CN(C)CCn1c(=O)c2ccc(F)cc2c2ccc3cc4c(cc3c21)OCO4`, the inhibition in test [2] was determined as 0%; in test [1], 50%.

Regarding `CN(C)CCn1c(=O)c2c3c(ccc2c2ccc4ccccc4c21)OCO3`, in test [1], the inhibition stood at 20%.

As to `COc1ccc2c(=O)n(CCN(C)C)c3c4cc5c(cc4ccc3c2c1O)OCO5`, the inhibition in test [2] is 0%. Besides, in the test with MCF7, the GI50 was more than 100 µM. The inhibition entry in test [1] is “inactive”.

As for `CN(C)CCn1c(=O)c2cc([N+](=O)[O-])ccc2c2ccc3cc4c(cc3c21)OCO4`, the inhibition in test [2] worked out at 0%; in test [1] it was 75%.

`CN(C)CCn1c(=O)c2ccc(Cl)cc2c2ccc3cc4c(cc3c21)OCO4`: the inhibition in test [2] was determined as 0%; in test [1], 75%.

As for `COc1cc2c3ccccc3c(=O)n(CCN(C)C)c2c2ccccc12`, in test [1], the inhibition is less than 20%.

Turning to `COc1cc2ccc3c4cc5c(cc4c(=O)n(CCN(C)C)c3c2cc1OC)OCO5`, in test [1], the inhibition was less than 20%.

On to `COc1cc2c(=O)n(CCN(C)C)c3c4cc5c(cc4ccc3c2cc1OC(C)C)OCO5`, for which the inhibition in test [2] was 0%; in test [1], 20%. In addition, in the test with HCT-116, the GI50 was determined as 0.9 µM.

Regarding `COc1ccc2c(ccc3c4ccccc4c(=O)n(CCN(C)C)c23)c1`, the inhibition in test [2] was 0%; in test [1], 20%.
